Tests used:
U-937 [1] = assay: Growth inhibition of human U937 cells at 10 uM after 72 hrs by WST-8 reagent based MTT assay; type: functional; details: U-937, 72 h, read-out: GI
In short: (§1)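 Single-concentration screen at 10 μM on K562 or U937 cells in RPMI1640 with 10% FBS, 5.0 × 10³ cells/well, settled 4 h, then 72 h exposure at 37 °C, 5% CO₂. WST-8/1-methoxyphenazinium reagent added for 1.5 h. A450 read with 650 nm correction. Growth given as % absorbance relative to vehicle control, averaged over three independent experiments.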

U-937 [2] = assay: Cytotoxicity against human U937 cells after 72 hrs by WST-8 reagent based MTT assay; type: functional, cell-based; details: U-937, 72 h
In short: (§2)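 K562 or U937 cells in RPMI1640 with 10% FBS, 5.0 × 10³ cells/well, settled 4 h at 37 °C, 5% CO₂. Exposed to compound for 72 h. Medium removed, then WST-8 reagent (5 mM WST-8, 0.2 mM 1-methoxyphenazinium salt, 150 mM NaCl) added for 1.5 h at 37 °C. Absorbance read at 450 nm, corrected at 650 nm, as % of vehicle control. IC50 from concentration–response curve fitting. Three independent experiments averaged.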

K562 [3] = assay: Growth inhibition of human K562 cells at 10 uM after 72 hrs by WST-8 reagent based MTT assay; type: functional; details: K562, 72 h, read-out: GI; in short: as §1
K562 [4] = assay: Cytotoxicity against human K562 cells after 72 hrs by WST-8 reagent based MTT assay; type: functional, cell-based; details: K562, 72 h; in short: as §2

SMILES | inhibition of growth at 10 µM (U-937 [1]) [%] | IC50 (U-937 [2]) [µM] | inhibition of growth at 10 µM (K562 [3]) [%] | IC50 (K562 [4]) [µM]
COc1cc2c(Nc3ccc4sc(C(=O)Nc5c(C)cccc5Cl)cc4c3)ncnc2cc1OCCCN1CCCCC1 | 75.7 | 4.34 | 71.8 | 4.01
Cc1nc(Nc2ncc(C(=O)Nc3c(C)cccc3Cl)s2)cc(N2CCN(CCO)CC2)n1 [DASATINIB] | 37.2 | 13.6 | 37.4 | 12.8
COc1cc2c(Nc3ccc4sc(C(=O)Nc5c(C)cccc5Cl)cc4c3)ncnc2cc1OCCCN1CCN(C)CC1 | 76 | 3.48 | 51.2 | 9.88
CCN1CCN(c2cc(Nc3ccc4sc(C(=O)Nc5c(C)cccc5Cl)cc4c3)nc(C)n2)CC1 | 46.5 | 13.1 | 33.9 | 16.9
Cc1nc(Nc2ccc3sc(C(=O)Nc4c(C)cccc4Cl)cc3c2)cc(N2CCN(C)CC2)n1 | 40.6 | 15 | 32.4 | 17
Cc1nc(Nc2ccc3sc(C(=O)Nc4c(C)cccc4Cl)cc3c2)cc(N2CCN(CCO)CC2)n1 | 37.1 | 13.7 | 27.8 | 21.9
COc1cc2c(Nc3ccc4sc(C(=O)Nc5c(C)cccc5Cl)cc4c3)ncnc2cc1OCCCN1CCCCC1C (stereo not drawn) | 80.2 | 3.45 | 84.2 | 2.15
COc1cc2c(Nc3ccc4sc(C(=O)Nc5c(C)cccc5Cl)cc4c3)ncnc2cc1OCCCN1CCOCC1 | 56.2 | 9.09 | 9.99 | –
Cc1nc(Nc2ccc3sc(C(=O)Nc4c(C)cccc4Cl)cc3c2)cc(N2CCOCC2)n1 | 8.37 | – | 13.9 | –
Cc1nc(Nc2ccc3sc(C(=O)Nc4c(C)cccc4Cl)cc3c2)cc(N2CCCCC2)n1 | 20.6 | 20 | 8.78 | –
CCN(CCO)CCCOc1cc2ncnc(Nc3ccc4sc(C(=O)Nc5c(C)cccc5Cl)cc4c3)c2cc1OC | 76.9 | 4.25 | 59.8 | 8.97
Cc1nc(Nc2ccc3sc(C(=O)Nc4c(C)cccc4Cl)cc3c2)cc(N2CCC(C)CC2)n1 | 24.6 | 20.6 | 20.5 | 22.2
CCN(CC)CCCOc1cc2ncnc(Nc3ccc4sc(C(=O)Nc5c(C)cccc5Cl)cc4c3)c2cc1OC | 78 | 4.01 | 72.5 | 3.55

Source: ChEMBL document CHEMBL1938319, “Design, synthesis, and in vitro antiproliferative activity of novel Dasatinib derivatives” (Bioorg Med Chem Lett, 2012)
